Measured values published in ChEMBL document CHEMBL4138248, “Discovery of naphtho[1,2-d]oxazole derivatives as potential anti-HCV agents through inducing heme oxygenase-1 expression” (Eur J Med Chem, 2018).

Tests used:
[1] = Cytotoxicity against human Ava5 cells assessed as cell viability at 20 uM after 72 hrs by XTT assay relative to control; type: cell-based; conditions: read-out: Activity
Procedure, shortened: (§1)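 XTT viability assay run alongside the antiviral assays. Ava5 cells were plated at 5×10^3 per well and exposed to 20 or 200 μM for 72 h at 37 °C in humidified 5% CO₂. Viability is expressed as % of untreated cells.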

[2] = Cytotoxicity against human Ava5 cells assessed as cell viability at 200 uM after 72 hrs by XTT assay relative to control; type: cell-based; conditions: read-out: Activity; procedure, shortened: as §1
Hepatitis C virus [3] = experiment: Antiviral activity against HCV infected in human Ava5 cells assessed as inhibition of viral RNA replication at 20 uM after 3 days by RT-qPCR method relative to control; type: functional, Hepacivirus hominis; conditions: Ava5, 72 h
Procedure, shortened: (§2)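 Ava5 replicon cells were exposed to 5 or 20 μM for 3 days, starting from 10 mM DMSO stocks diluted in medium. HCV RNA was quantified by RT-qPCR against gapdh and expressed as % inhibition relative to untreated control. Ribavirin was the reference drug. Mean ± SD of three independent experiments.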

Hepatitis C virus [4] = experiment: Antiviral activity against HCV infected in human Ava5 cells assessed as inhibition of viral RNA replication at 5 uM after 3 days by RT-qPCR method relative to control; type: functional, Hepacivirus hominis; conditions: Ava5, 72 h; procedure, shortened: as §2
[5] = Cytotoxicity against human Ava5 cells assessed as decrease in cell viability after 72 hrs by XTT assay; type: cell-based
Procedure, shortened: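 XTT assay on […] Ava5 cells at 5×10^3 per well with serial dilutions for 72 h at 37 °C in 5% CO₂. CC50 is the concentration giving 50% growth inhibition.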

[6] = Selectivity index, ratio of CC50 for human Ava5 cells to IC50 for HCV; type: toxicity; conditions: read-out: Ratio CC50/IC50
Procedure, shortened: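 SI = CC50/IC50. CC50 comes from 72 h XTT in […] Ava5 cells. IC50 is the concentration giving 50% inhibition of HCV, measured by RT-qPCR after 3 days in Ava5 cells.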

Hepatitis C virus [7] = experiment: Antiviral activity against HCV infected in human Ava5 cells assessed as inhibition of viral RNA replication after 3 days by RT-qPCR method; type: functional, organism-based, Hepacivirus hominis; conditions: Ava5, 72 h
Procedure, shortened: (§3)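 Ava5 cells (Huh-7 hepatoma cells carrying an HCV replicon, grown in DMEM/10% FBS with 1 mg·mL⁻¹ G418) were treated for 3 days with a range of concentrations. HCV RNA was measured by RT-qPCR and normalized to cellular gapdh mRNA. Values are mean ± SD of three independent experiments, each in triplicate.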

Hepatitis C virus [8] = experiment: Antiviral activity against HCV infected in human Huh7 cells assessed as inhibition of viral RNA replication after 3 days by RT-qPCR method; type: functional, organism-based, Hepacivirus hominis; conditions: Huh-7, 72 h
Hepatitis C virus [9] = experiment: Antiviral activity against HCV Con1 infected in human Ava5 cells assessed as inhibition of viral RNA replication after 3 days by RT-qPCR method; type: functional, organism-based, Hepacivirus hominis; conditions: isolate Con1, Ava5, 72 h; procedure, shortened: as §3

| Compound | viability at 72 h, 20 µM [1] [%] | viability at 72 h, 200 µM [2] [%] | inhibition at 20 µM (Hepatitis C virus [3]) [%] | inhibition at 5 µM (Hepatitis C virus [4]) [%] | CC50 at 72 h [5] [µM] | selectivity ratio [6] | IC50 (Hepatitis C virus [7]) [µM] | EC50 (Hepatitis C virus [8]) [µM] | EC50 (Hepatitis C virus [9]) [µM] |
| --- | --- | --- | --- | --- | --- | --- | --- | --- | --- |
| COc1ccc(Nc2cc3oc(-c4ccc(Cl)cc4)nc3c3ccccc23)cc1 | 103 | 98.2 | 35.6 | 3.2 |  |  |  |  |  |
| CN(c1ccccc1)c1cc2oc(-c3ccccc3)nc2c2ccccc12 | 82.3 | 25.5 | 2.31 | 1.5 |  |  |  |  |  |
| Clc1ccc(-c2nc3c(cc(Nc4ccccc4)c4ccccc43)o2)cc1 | 99.9 | 62.4 | 3.33 | 2.5 |  |  |  |  |  |
| CN(c1ccc(Cl)cc1)c1cc2oc(-c3ccc(Cl)cc3)nc2c2ccccc12 | 86.4 | 30.2 | 2.56 | 1.1 |  |  |  |  |  |
| COc1ccc(N(C)c2cc3oc(-c4ccc(Cl)cc4)nc3c3ccccc23)cc1 | 94.7 | 29.6 | 2.65 | 2.4 |  |  |  |  |  |
| COc1ccc(-c2nc3c(cc(Nc4ccc(Cl)cc4)c4ccccc43)o2)cc1 | 83.7 | 23.4 | 8.5 | 4.5 |  |  |  |  |  |
| COc1ccc(-c2nc3c(cc(N(C)c4ccc(OC)cc4)c4ccccc43)o2)cc1 | 73.6 | 56.3 | 8.5 | 5.6 |  |  |  |  |  |
| COc1ccc(-c2nc3c(cc(N(C)c4ccc(Cl)cc4)c4ccccc43)o2)cc1 | 107 | 93 | 6.5 | 2.5 |  |  |  |  |  |
| COc1ccc(N(C)c2cc3oc(-c4ccco4)nc3c3ccccc23)cc1 | 49.5 | 32.3 | 31.5 | 2.5 |  |  |  |  |  |
| Clc1ccc(Nc2cc3oc(-c4ccc(Cl)cc4)nc3c3ccccc23)cc1 | 60.2 | 27.5 | 55.2 | 8.1 | 83.7 | 4.71 | 17.8 |  |  |
| NC(=O)c1ncn([C@@H]2O[C@H](CO)[C@@H](O)[C@H]2O)n1 [RIBAVIRIN] | 71.4 | 26.8 | 65.7 | 31.2 | 106 | 8.08 | 13.2 |  |  |
| COc1ccc(-c2nc3c(cc(N(C)c4ccccc4)c4ccccc43)o2)cc1 | 69.2 | 54 | 3.21 | 2.5 |  |  |  |  |  |
| c1ccc(Nc2cc3oc(-c4ccccc4)nc3c3ccccc23)cc1 | 87 | 25.5 | 4.28 | 3.51 |  |  |  |  |  |
| Clc1ccc(Nc2cc3oc(-c4ccccc4)nc3c3ccccc23)cc1 | 107 | 93 | 3.53 | 1.2 |  |  |  |  |  |
| COc1ccc(N(C)c2cc3oc(-c4ccccc4)nc3c3ccccc23)cc1 | 83.6 | 27.5 | 3.51 | 3.4 |  |  |  |  |  |
| COc1ccc(-c2nc3c(cc(Nc4ccccc4)c4ccccc43)o2)cc1 | 86.3 | 68.5 | 5.31 | 3.7 |  |  |  |  |  |
| COc1cc(NCc2cc3ccccc3oc2=O)cc(OC)c1OC |  |  |  |  |  |  |  | 12 |  |
| COc1ccc(Nc2cc3oc(-c4ccc(OC)cc4)nc3c3ccccc23)cc1 | 63.4 | 28.5 | 5.6 | 3.2 |  |  |  |  |  |
| CN(c1ccc(Cl)cc1)c1cc2oc(-c3ccccc3)nc2c2ccccc12 | 81 | 25.5 | 1.21 | 1.2 |  |  |  |  |  |
| Clc1ccc(Nc2cc3oc(-c4ccco4)nc3c3ccccc23)cc1 | 83.5 | 28.9 | 4.51 | 3.2 |  |  |  |  |  |
| CN(c1ccccc1)c1cc2oc(-c3ccc(Cl)cc3)nc2c2ccccc12 | 94.7 | 29.6 | 5.12 | 4.2 |  |  |  |  |  |
| CN(c1ccccc1)c1cc2oc(-c3ccco3)nc2c2ccccc12 | 88.8 | 40.6 | 3.54 | 2.9 |  |  |  |  |  |
| Cc1ccc2nc(Nc3ccc([N+](=O)[O-])cc3)sc2c1 |  |  |  |  |  |  |  |  | 8 |
| c1ccc(Nc2cc3oc(-c4ccco4)nc3c3ccccc23)cc1 | 81.2 | 31.5 | 2.53 | 1.8 |  |  |  |  |  |
| COc1ccc(Nc2cc3oc(-c4ccccc4)nc3c3ccccc23)cc1 | 92.7 | 37.1 | 86.7 | 75.5 | 158 | 48.4 | 3.27 |  |  |
| CN(c1ccc(Cl)cc1)c1cc2oc(-c3ccco3)nc2c2ccccc12 | 73 | 26.5 | 3.12 | 2.7 |  |  |  |  |  |
